ChEMBL document CHEMBL3621052, “Small cyclic agonists of iron regulatory hormone hepcidin” (Bioorg Med Chem Lett, 2015)
Activity calls are given as the source filed them. The calls are words filed in the database; no cut-off is given here. Starred links: 1 amine or outer side, 2 acyl side, 3 side chain; linkers in the order of their positions; H or OH if unused. Positions of bridges follow the written chain, without caps; N, C: chain ends. Non-standard residues stand in square brackets, D forms with d. Residues, ends and D or L forms follow the SMILES beside them. *: point of attachment. Propanoyl(3,3-Ph2) = O=C(CC(c1ccccc1)c1ccccc1)*; Dip = N[C@H](C(=O)O)C(c1ccccc1)c1ccccc1; X1 = CCCCCCCCCCCCCCCC(=O)NCCOCCOCCN*; mXylylene = c1cc(C[*:1])cc(C[*:2])c1; NH(CH2CH2O)2CH2CH2NH2 = NCCOCCOCCN*; Mpa = O=C(O)CCS

Tests used:
[1] = Half life in cynomolgus monkey; format: ADME, organism-based, Macaca fascicularis; conditions: in vivo
[2] = test system: Mus musculus; assay: Decrease in serum iron level in C57BL/6 mouse at 100 nmol, sc after 24 hrs by colorimetric analysis; format: functional, organism-based
Outline: (§1)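 C57BL/6 mice on NIH 31 diet (iron 336 mg/kg). Single subcutaneous injection of 50, 100 or 200 nmoles peptide in 100 μL PBS; controls received PBS alone. Killed at 24 h, serum from cardiac blood. Serum iron by colorimetric assay (microplate, 50 μL serum). Percent decrease versus mean of PBS-injected mice.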

[3] = test system: Plasma; assay: Metabolic stability in mouse plasma at 25 uM by LC/MS analysis; format: ADME, cell-free
Outline: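 Peptide from 10 mM DMSO stock added to fresh mouse plasma (final 25 μM), incubated at 37 °C. Samples (10 μL) taken at time-points and diluted into DMSO/ACN 1:1 with 0.1% TFA. Centrifuged 13000 rpm, 10 min. Supernatant analysed by triple-quadrupole LC/MS with NM4A-Me peptide as internal standard.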

[4] = biological target: T1, Ferroportin (Homo sapiens, UniProt Q9NP59); assay: Agonist activity at GFP-fused human FPN transfected in HEK293 cells assessed as protein degradation after 24 hrs by flow cytometric analysis; format: cell-based
T1 sequence (Q9NP59 whole entry): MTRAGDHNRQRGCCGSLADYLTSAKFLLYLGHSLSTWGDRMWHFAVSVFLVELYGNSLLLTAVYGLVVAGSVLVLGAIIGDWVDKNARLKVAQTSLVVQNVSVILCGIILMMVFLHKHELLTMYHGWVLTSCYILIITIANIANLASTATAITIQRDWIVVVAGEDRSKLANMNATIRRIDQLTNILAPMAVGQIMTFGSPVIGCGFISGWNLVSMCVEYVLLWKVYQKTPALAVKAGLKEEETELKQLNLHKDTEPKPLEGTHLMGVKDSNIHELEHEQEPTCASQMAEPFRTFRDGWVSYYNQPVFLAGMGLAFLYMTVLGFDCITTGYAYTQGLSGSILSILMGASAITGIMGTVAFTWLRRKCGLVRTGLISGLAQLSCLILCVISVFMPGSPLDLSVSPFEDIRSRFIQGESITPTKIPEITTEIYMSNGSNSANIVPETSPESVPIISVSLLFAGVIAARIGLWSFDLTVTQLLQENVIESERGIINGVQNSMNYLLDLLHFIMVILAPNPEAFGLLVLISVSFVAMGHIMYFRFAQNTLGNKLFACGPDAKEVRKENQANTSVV
Outline: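 HEK293:TREX-Fpn-GFP cells (human ferroportin-GFP, doxycycline-inducible) plated on poly-D-lysine with 20 μM FAC, induced with 500 ng/mL doxycycline for 24 h, washed, then peptide-treated 24 h. Green fluorescence read by flow cytometry at 1 × 10^6 cells/mL, gated against uninduced cells. Activity expressed as fraction of hep25: 1 − [(Fx − Fhep25)/(Funtreated − Fhep25)]. 3–6 independent repeats.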

[5] = test system: Mus musculus; assay: Decrease in serum iron level in C57BL/6 mouse at 50 to 100 nmol, sc after 24 hrs by colorimetric analysis; format: functional, organism-based; conditions: in the assay text read “50 to 200 nmol” for “50 to 100 nmol”
Outline: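 C57BL/6 mice on NIH 31 diet (iron 336 mg/kg) received 50, 100 or 200 nmoles peptide in 100 μL PBS sc, or PBS alone. Killed at 24 h, serum from cardiac puncture. Serum iron measured by microplate colorimetric assay using 50 μL serum. Reported as % decrease versus mean of PBS-injected mice.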

[6] = test system: Mus musculus; assay: Decrease in serum iron level in C57BL/6 mouse at 50 to 200 nmol, sc after 24 hrs by colorimetric analysis; format: functional, organism-based; outline: as §1
[7] = test system: Mus musculus; assay: Decrease in serum iron level in C57BL/6 mouse at 50 nmol, sc after 24 hrs by colorimetric analysis; format: functional, organism-based; outline: as §1

In the case of `CC[C@H](C)[C@@H]1NC(=O)[C@@H](NC(=O)[C@@H](NC(=O)[C@@H]2CCCN2C(=O)[C@H](Cc2ccccc2)NC(=O)[C@H](Cc2c[nH]cn2)NC(=O)[C@@H](NC(=O)[C@@H](N)CC(=O)O)[C@@H](C)O)[C@@H](C)CC)CSSC[C@@H](C(=O)N[C@@H](CCCCN)C(=O)N[C@H](C(=O)O)[C@@H](C)O)NC(=O)[C@@H]2CSSC[C@@H]3NC(=O)[C@@H]4CSSC[C@H](NC(=O)[C@H](Cc5ccccc5)NC1=O)C(=O)N[C@@H](CSSC[C@H](NC(=O)[C@H](CCCCN)NC(=O)[C@H](CO)NC(=O)[C@H](CCCNC(=N)N)NC(=O)[C@H](Cc1c[nH]cn1)NC3=O)C(=O)NCC(=O)N[C@@H](CCSC)C(=O)N2)C(=O)NCC(=O)N4`, the half-life [1] is reported as under 2.5 min.
For `CCCCCCCCCCCCCCCCNC(=O)CN(CC(N)=O)C(=O)CCCCCNC(=O)C[C@H](Cc1ccccc1)NC(=O)[C@H](CCCNC(=N)N)NC(=O)[C@H](CS)NC(=O)[C@H](CCCNC(=N)N)NC(=O)C[C@@H]1CCCN1C(=O)[C@@H](NC(=O)[C@H](Cc1c[nH]cn1)NC(=O)[C@@H](NC(=O)CNCC(=O)O)[C@@H](C)O)C(c1ccccc1)c1ccccc1`, the Activity [2] was “Active” and the Stability [3] was “Stable”.
For `CCCCCCCCCCCCCCCCNC(=O)CN(CC(N)=O)C(=O)CCCCCNC(=O)[C@@H]1CSCc2cccc(c2)CSC[C@H](NC(C)=O)C(=O)N[C@@H](C(c2ccccc2)c2ccccc2)C(=O)N2CCC[C@H]2C(=O)N[C@@H](CCCNC(=N)N)C(=O)N[C@@H](CS)C(=O)N[C@@H](CCCNC(=N)N)C(=O)N[C@@H](Cc2ccccc2)C(=O)N1`, the EC50 [4] was 44.2 nM and the Activity [5] was “inactive”.
`N=C(N)NCCC[C@@H]1NC(=O)[C@H](CS)NC(=O)[C@H](CCCNC(=N)N)NC(=O)[C@@H]2CCCN2C(=O)[C@H](C(c2ccccc2)c2ccccc2)NC(=O)CCSCc2cccc(c2)CSC[C@@H](C(=O)NCCOCCOCCN)NC(=O)[C@H](Cc2ccccc2)NC1=O` ([Mpa][Dip]PRCRFC-{NH(CH2CH2O)2CH2CH2NH2}; linker 1-8 via mXylylene) gave an EC50 [4] of 92.3 nM.
For `N=C(N)NCCC[C@@H]1NC(=O)[C@@H](NC(=O)CC(c2ccccc2)c2ccccc2)CSCc2cccc(c2)CSC[C@@H](C(N)=O)NC(=O)[C@H](Cc2ccccc2)NC(=O)[C@H](CCCNC(=N)N)NC(=O)[C@H](CS)NC1=O` ({Propanoyl(3,3-Ph2)}-CRCRFC-NH2; linker 1-6 via mXylylene), the EC50 [4] was 104 nM and the Activity [6] was “inactive”.
With `CCCCCCCCCCCCCCCC(=O)NCCOCCOCCNC(=O)[C@@H]1CSCc2cccc(c2)CSC[C@H](NC(=O)CC(c2ccccc2)c2ccccc2)C(=O)N[C@@H](CCCNC(=N)N)C(=O)N[C@@H](CS)C(=O)N[C@@H](CCCNC(=N)N)C(=O)N[C@@H](Cc2ccccc2)C(=O)N1` ({Propanoyl(3,3-Ph2)}-CRCRFC-X1; linker 1-6 via mXylylene) the EC50 [4] was 52.3 nM, the Activity [7] was “inactive” and the Stability [3] was “Stable”.
In the case of `N=C(N)NCCC[C@@H]1NC(=O)[C@H](CS)NC(=O)[C@H](CCCNC(=N)N)NC(=O)[C@H](NC(=O)CC(c2ccccc2)c2ccccc2)CSCc2cccc(c2)CSC[C@@H](C(N)=O)NC(=O)[C@H](Cc2ccccc2)NC1=O` ({Propanoyl(3,3-Ph2)}-[dC]RCRFC-NH2; linker 1-6 via mXylylene), the EC50 [4] is reported as 335 nM.
